Assay results from ChEMBL document CHEMBL4251722, “Identification of Ingol and Rhamnofolane Diterpenoids from Euphorbia resinifera and Their Abilities to Induce Lysosomal Biosynthesis” (2018).
The source made the active and inactive calls. The calls are words filed in the database; no cut-off is given here.

Columns and labels:
HeLa [1] = assay: Induction of lysosomal biosynthesis in human HeLa cells assessed as increase in staining intensity at 40 uM after 3 hrs by LysoTracker Red DND-99 staining based assay relative to control; type: functional
Outline: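 HeLa cells given 40 μM for 3 h, then LysoTracker Red staining. Signal intensity is quantified as fold induction relative to DMSO-treated cells. HEP-14 at 40 μM is the positive control. Independent triplicates.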

HeLa [2] = assay: Induction of lysosomal biosynthesis in human HeLa cells assessed as increase in staining intensity after 3 hrs by LysoTracker Red DND-99 staining based assay; type: functional, cell-based
Outline: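 HeLa cells exposed 3 h to 10, 20, 40 and 60 μM test agent, then stained with LysoTracker Red. Lysosome induction is read as fold of LysoTracker Red signal over the DMSO negative control, with HEP-14 as positive control. Three independent experiments.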

HeLa [3] = assay: Induction of lysosomal biosynthesis in human HeLa cells assessed as increase in staining intensity at 40 uM by LysoTracker Red DND-99 staining based assay; type: functional, cell-based; settings: TDE = time-dependent effect
Outline: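 Time course in HeLa cells at 40 μM over five treatment intervals, followed by LysoTracker Red staining. Output is fold induction of staining versus DMSO control. n = 3 independent experiments.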

HeLa [4] = assay: Up regulation of LAMP1 mRNA expression in human HeLa cells at 40 uM after 3 hrs by TRIzol dye based qRT-PCR analysis; type: functional, cell-based
HeLa [5] = assay: Up regulation of cathepsin B mRNA expression in human HeLa cells at 40 uM after 3 hrs by TRIzol dye based qRT-PCR analysis; type: functional, cell-based
HeLa [6] = assay: Up regulation of cathepsin A mRNA expression in human HeLa cells at 40 uM after 3 hrs by TRIzol dye based qRT-PCR analysis; type: functional, cell-based
HeLa [7] = assay: Up regulation of ATP6V0E1 mRNA expression in human HeLa cells at 40 uM after 3 hrs by TRIzol dye based qRT-PCR analysis; type: functional, cell-based

Structure (SMILES): COc1ccc([C@H](O)C(=O)O[C@@H]2/C(C)=C/[C@@]34O[C@@]3(C[C@@](C)(O)[C@@H]4OC(C)=O)C(=O)[C@H](C)[C@H](OC(C)=O)[C@@H]3[C@H]([C@@H]2OC(C)=O)C3(C)C)cc1
- Activity (HeLa [1]): 143.5%
- Activity (HeLa [2]): Dose-dependent effect
- Activity (HeLa [3]): Tde
- Activity (HeLa [4]): Active
- Activity (HeLa [5]): Active
- Activity (HeLa [6]): Active
- Activity (HeLa [7]): Active

Structure (SMILES): COc1ccc([C@H](O)C(=O)O[C@@H]2/C(C)=C/[C@@]34O[C@@]3(C[C@H](C)[C@@H]4OC(C)=O)C(=O)[C@H](C)[C@H](OC(C)=O)[C@@H]3[C@H]([C@@H]2OC(C)=O)C3(C)C)cc1
- Activity (HeLa [1]): 155.9%
- Activity (HeLa [2]): Dose-dependent effect
- Activity (HeLa [3]): Tde
- Activity (HeLa [4]): Active
- Activity (HeLa [5]): Active
- Activity (HeLa [6]): Active
- Activity (HeLa [7]): Active

Structure (SMILES): COc1ccc(CC(=O)O[C@@H]2/C(C)=C/[C@@]34O[C@@]3(C[C@H](C)[C@@H]4OC(C)=O)C(=O)[C@H](C)[C@H](OC(C)=O)[C@@H]3[C@H]([C@@H]2OC(C)=O)C3(C)C)cc1
- Activity (HeLa [1]): 140.7%
- Activity (HeLa [2]): Dose-dependent effect
- Activity (HeLa [3]): Tde
- Activity (HeLa [4]): Active
- Activity (HeLa [5]): Active
- Activity (HeLa [6]): Active
- Activity (HeLa [7]): Active
